# Reference: ChEMBL document CHEMBL4304751, “Discovery of Novel Pyrido-pyridazinone Derivatives as FER Tyrosine Kinase Inhibitors with Antitumor Activity” (ACS Med Chem Lett, 2019)
# What was measured:
# [1] = biological target: T1, Tyrosine-protein kinase Fer (Homo sapiens, UniProt P16591); assay: Inhibition of recombinant N-terminal His-tagged human FER (SH2 domain to C-terminal) expressed in Escherichia coli assessed as decrease in FL-Peptide22 substrate phosphorylation incubated for 90 mins
# Target sequence in this assay (P16591 whole entry, the tested form may be a part): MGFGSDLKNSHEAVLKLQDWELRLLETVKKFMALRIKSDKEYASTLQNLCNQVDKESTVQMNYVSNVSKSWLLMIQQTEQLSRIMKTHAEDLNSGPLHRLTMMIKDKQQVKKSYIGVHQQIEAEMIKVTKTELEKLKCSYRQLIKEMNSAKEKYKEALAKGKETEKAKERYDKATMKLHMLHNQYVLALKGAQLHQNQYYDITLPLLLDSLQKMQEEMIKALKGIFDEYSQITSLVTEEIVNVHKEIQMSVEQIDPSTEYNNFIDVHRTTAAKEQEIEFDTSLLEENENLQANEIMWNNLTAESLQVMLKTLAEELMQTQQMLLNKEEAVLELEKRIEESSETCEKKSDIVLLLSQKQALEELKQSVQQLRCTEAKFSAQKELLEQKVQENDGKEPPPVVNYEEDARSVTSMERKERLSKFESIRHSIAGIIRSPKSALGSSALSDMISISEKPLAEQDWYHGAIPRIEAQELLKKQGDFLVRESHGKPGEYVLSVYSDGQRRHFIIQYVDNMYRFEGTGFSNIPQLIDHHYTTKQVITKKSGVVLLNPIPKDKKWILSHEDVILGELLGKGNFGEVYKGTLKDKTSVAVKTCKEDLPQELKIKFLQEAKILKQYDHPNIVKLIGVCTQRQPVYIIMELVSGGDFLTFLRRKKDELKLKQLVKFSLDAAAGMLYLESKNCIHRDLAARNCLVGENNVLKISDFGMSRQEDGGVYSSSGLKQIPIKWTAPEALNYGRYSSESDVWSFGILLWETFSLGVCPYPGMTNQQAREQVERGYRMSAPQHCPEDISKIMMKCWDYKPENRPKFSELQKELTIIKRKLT
# [2] = Growth inhibition of mouse mock transfected BA/F3 cells assessed as decrease in cell viability after 3 days by luminescence based CellTiter-Glo assay; design: species or system BaF3
# Procedure, shortened: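 Ba/F3 growth inhibition run as quadruplicate experiments. GI50 fitted with 95% confidence intervals.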
# [3] = Metabolic stability in mouse liver microsomes assessed as parent compound remaining at 1 uM after 30 mins relative to control; format: ADME, Microsome; details: read-out: Stability
# Procedure, shortened: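 Test compound at 1.0 μM incubated 30 min with mouse liver microsomes (1.0 mg/mL protein). The fraction of parent remaining is reported.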
# [4] = Solubility in buffer at pH 6.8; format: physicochemical
# Procedure, shortened: (§1)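 Solubility expressed as μg/mL, measured in pH 6.8 buffer and in FaSSIF.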
# [5] = Protein binding in BALB/c mouse serum at 10 ug/mL incubated for 4 hrs under shaking condition by LC/MS/MS analysis; format: ADME, cell-free; details: read-out: PPB
# Procedure, shortened: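 Binding determined using serum samples from BALB/c mice.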
# [6] = Effective permeability of compound at 5 uM after 24 hrs at pH 7.4 by LC/MS/MS based PAMPA assay; format: ADME; details: read-out: Peff
# [7] = Total plasma clearance in BALB/cAnNCrlCrlj mouse at 1 mg/kg, iv after 24 hrs; format: ADME, organism-based
# Procedure, shortened: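 Clearance measured after a single intravenous dose of 1 mg/kg in mice.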
# [8] = AUC in BALB/cAnNCrlCrlj mouse at 10 mg/kg, po administered via gavage after 24 hrs; format: ADME, organism-based; design: time < 24 hr, dose 10 mg/kg, route oral; details: in vivo
# Procedure, shortened: (§2)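 Mouse pharmacokinetics: compound given orally at 10 mg/kg. Unbound plasma concentration is reported as a mean value after oral dosing.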
# [9] = Cmax in BALB/cAnNCrlCrlj mouse at 10 mg/kg, po administered via gavage after 24 hrs; format: ADME, organism-based; design: dose 10 mg/kg, route oral; details: in vivo; procedure, shortened: as §2
# [10] = Oral bioavailability in BALB/cAnNCrlCrlj mouse at 10 mg/kg administered via gavage after 24 hrs; format: ADME, organism-based; details: in vivo; procedure, shortened: as §2
# BaF3 = assay: Antitumor activity against mouse BA/F3 cells expressing myc/His-tagged ETV6-FER kinase domain (452 to 821 residues) allografted in BALB/cAJcl nu/nu mouse assessed as decrease in tumor volume administered orally once per day for 4 days starting from 6 days after tumor cell implantation and measured during compound dosing; format: functional, cell-based
# [11] = Toxicity in BALB/cAJcl nu/nu mouse allografted with mouse BA/F3 cells expressing myc/His-tagged ETV6-FER kinase domain (452 to 821 residues) assessed as change in body weight loss at 12.5 to 100 mg/kg, po administered once per day for 4 days starting from 6 days after tumor cell implantation and measured during compound dosing; format: organism-based; details: in vivo
# Mus musculus = assay: Unbound plasma concentration in BALB/cAnNCrlCrlj mouse at 10 mg/kg, po administered via gavage after 24 hrs by non-compartmental analysis; format: ADME, organism-based; details: in vivo; procedure, shortened: as §2
# [12] = biological target: ALK tyrosine kinase receptor (Homo sapiens) (UniProt Q9UM73); assay: Inhibition of recombinant N-terminal GST-fusion protein tagged human ALK cytoplasmic domain (1058 to 1620 residues) expressed in baculovirus expression system assessed as decrease in fluorescence labelled Srctide phosphorylation at 200 nM by off-chip mobility shift assay relative to control
# [13] = biological target: Receptor-type tyrosine-protein kinase FLT3 (Homo sapiens) (UniProt P36888); assay: Inhibition of recombinant N-terminal GST-fusion protein tagged human FLT3 cytoplasmic domain (564 to 993 residues) expressed in baculovirus expression system assessed as decrease in fluorescence labelled Srctide phosphorylation at 200 nM by off-chip mobility shift assay relative to control
# [14] = biological target: Macrophage colony-stimulating factor 1 receptor (Homo sapiens) (UniProt P07333); assay: Inhibition of recombinant N-terminal GST-fusion protein tagged human FMS cytoplasmic domain (538 to 972 residues) expressed in baculovirus expression system assessed as decrease in fluorescence labelled Srctide phosphorylation at 200 nM by off-chip mobility shift assay relative to control
# [15] = biological target: Mast/stem cell growth factor receptor Kit (Homo sapiens) (UniProt P10721); assay: Inhibition of recombinant N-terminal GST-fusion protein tagged human KIT cytoplasmic domain (544 to 976 residues) expressed in baculovirus expression system assessed as decrease in fluorescence labelled Srctide phosphorylation at 200 nM by off-chip mobility shift assay relative to control
# [16] = biological target: Protein-tyrosine kinase 2-beta (Homo sapiens) (UniProt Q14289); assay: Inhibition of recombinant N-terminal GST-fusion protein tagged human full length PYK2 (1 to 967 residues) expressed in baculovirus expression system assessed as decrease in fluorescence labelled Blk/Lyntide phosphorylation at 200 nM by off-chip mobility shift assay relative to control
# [17] = biological target: Proto-oncogene tyrosine-protein kinase ROS (Homo sapiens) (UniProt P08922); assay: Inhibition of recombinant N-terminal GST-fusion protein tagged human ROS1 cytoplasmic domain (1883 to 2347 residues) expressed in baculovirus expression system assessed as decrease in fluorescence labelled IRS1 phosphorylation at 200 nM by off-chip mobility shift assay relative to control
# [18] = biological target: Tyrosine-protein kinase SYK (Homo sapiens) (UniProt P43405); assay: Inhibition of recombinant N-terminal GST-fusion protein tagged human full length SYK (1 to 635 residues) expressed in baculovirus expression system assessed as decrease in fluorescence labelled Blk/Lyntide phosphorylation at 200 nM by off-chip mobility shift assay relative to control
# [19] = biological target: High affinity nerve growth factor receptor (Homo sapiens) (UniProt P04629); assay: Inhibition of recombinant N-terminal GST-fusion protein tagged human TRKA cytoplasmic domain (436 to 790 residues) expressed in baculovirus expression system assessed as decrease in fluorescence labelled CSKtide phosphorylation at 200 nM by off-chip mobility shift assay relative to control
# [20] = biological target: CDK2/Cyclin A2 (Homo sapiens) (UniProt P24941+P20248); assay: Inhibition of recombinant human full length N-terminal GST-tagged CDK2 (1 to 298 residues)/GST-tagged CyclinA2 (1 to 432 residues) expressed in baculovirus expression system assessed as decrease in fluorescence labelled modified histone H1 phosphorylation at 200 nM by off-chip mobility shift assay relative to control
# [21] = biological target: Serine/threonine-protein kinase Chk2 (Homo sapiens) (UniProt O96017); assay: Inhibition of recombinant N-terminal GST-fusion protein tagged human full length CHK2 (1 to 543 residues) expressed in baculovirus expression system assessed as decrease in fluorescence labelled CHKtide phosphorylation at 200 nM by off-chip mobility shift assay relative to control
# [22] = biological target: Mitogen-activated protein kinase kinase kinase kinase 4 (Homo sapiens) (UniProt O95819); assay: Inhibition of recombinant N-terminal GST-fusion protein tagged human HGK catalytic domain (1 to 328 residues) expressed in baculovirus expression system assessed as decrease in fluorescence labelled Moesin-derived phosphorylation at 200 nM by off-chip mobility shift assay relative to control
# [23] = biological target: T2, Interleukin-1 receptor-associated kinase 4 (Homo sapiens) (UniProt Q9NWZ3); assay: Inhibition of recombinant N-terminal GST-fusion protein tagged human full length IRAK4 (1 to 460 residues) expressed in baculovirus expression system assessed as decrease in fluorescence labelled IRAK1 phosphorylation at 200 nM by off-chip mobility shift assay relative to control
# T2 sequence (whole entry): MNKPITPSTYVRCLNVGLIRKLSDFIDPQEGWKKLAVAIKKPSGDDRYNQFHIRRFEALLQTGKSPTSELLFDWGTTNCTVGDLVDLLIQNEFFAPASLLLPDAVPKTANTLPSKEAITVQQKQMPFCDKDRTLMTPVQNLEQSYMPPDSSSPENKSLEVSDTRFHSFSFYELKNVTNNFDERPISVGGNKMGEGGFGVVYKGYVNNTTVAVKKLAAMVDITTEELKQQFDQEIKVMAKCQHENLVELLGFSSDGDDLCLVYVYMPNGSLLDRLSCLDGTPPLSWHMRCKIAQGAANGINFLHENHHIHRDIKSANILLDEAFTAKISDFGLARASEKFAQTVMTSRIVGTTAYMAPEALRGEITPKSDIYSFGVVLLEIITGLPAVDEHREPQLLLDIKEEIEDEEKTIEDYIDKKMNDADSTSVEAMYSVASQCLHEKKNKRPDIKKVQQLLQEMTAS
# [24] = biological target: Mitogen-activated protein kinase kinase kinase 9 (Homo sapiens) (UniProt P80192); assay: Inhibition of recombinant N-terminal GST-fusion protein tagged human MLK1 catalytic domain (110 to 422 residues) expressed in baculovirus expression system assessed as decrease in GST-labelled MAP2K7 phosphorylation at 200 nM by HRP-labelled anti-rabbit antibody based ELISA method relative to control
# [25] = biological target: T3, Testis-specific serine/threonine-protein kinase 1 (Homo sapiens) (UniProt Q9BXA7); assay: Inhibition of recombinant N-terminal GST fusion protein tagged human full length TSSK1 (1 to 367 residues) expressed in baculovirus expression system assessed as decrease in fluorescence labelled GS peptide phosphorylation at 200 nM by off-chip mobility shift assay relative to control
# T3 sequence (whole entry): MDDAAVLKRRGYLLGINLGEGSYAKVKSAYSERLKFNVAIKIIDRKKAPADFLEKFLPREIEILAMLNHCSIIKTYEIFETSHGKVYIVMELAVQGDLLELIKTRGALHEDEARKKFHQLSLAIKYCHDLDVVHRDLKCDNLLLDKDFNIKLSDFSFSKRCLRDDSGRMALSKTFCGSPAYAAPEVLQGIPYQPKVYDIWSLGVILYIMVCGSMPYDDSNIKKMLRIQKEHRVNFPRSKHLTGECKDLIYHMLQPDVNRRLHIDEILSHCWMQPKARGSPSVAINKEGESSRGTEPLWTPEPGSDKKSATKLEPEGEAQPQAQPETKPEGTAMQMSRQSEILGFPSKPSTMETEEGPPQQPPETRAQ
# [26] = biological target: Tyrosine-protein kinase Fes/Fps (Homo sapiens) (UniProt P07332); assay: Inhibition of recombinant N-terminal GST fusion protein tagged human full length FES (1 to 413/416 to 822 residues) expressed in baculovirus expression system assessed as decrease in fluorescence labelled Srctide phosphorylation at 200 nM by off-chip mobility shift assay relative to control
# [27] = Solubility in FaSSIF; format: physicochemical; procedure, shortened: as §1
# [28] = biological target: T1, Tyrosine-protein kinase Fer; assay: Inhibition of recombinant N-terminal GST-tagged human full length FER (1 to 822 residues) expressed in baculovirus expression system decrease in fluorescence labelled Srctide phosphorylation at 200 nM by off-chip mobility shift assay relative to control
# Target sequence in this assay (P16591 whole entry, looked up, the tested form may be a part): as the sequence (P16591 whole entry, the tested form may be a part) above
# [29] = biological target: T1, Tyrosine-protein kinase Fer
# Target sequence in this assay (P16591 whole entry, looked up, the tested form may be a part): as the sequence (P16591 whole entry, the tested form may be a part) above
# Protein-tyrosine kinase 2-beta (Homo sapiens), sequence (Q14289 whole entry, looked up, the tested form may be a part): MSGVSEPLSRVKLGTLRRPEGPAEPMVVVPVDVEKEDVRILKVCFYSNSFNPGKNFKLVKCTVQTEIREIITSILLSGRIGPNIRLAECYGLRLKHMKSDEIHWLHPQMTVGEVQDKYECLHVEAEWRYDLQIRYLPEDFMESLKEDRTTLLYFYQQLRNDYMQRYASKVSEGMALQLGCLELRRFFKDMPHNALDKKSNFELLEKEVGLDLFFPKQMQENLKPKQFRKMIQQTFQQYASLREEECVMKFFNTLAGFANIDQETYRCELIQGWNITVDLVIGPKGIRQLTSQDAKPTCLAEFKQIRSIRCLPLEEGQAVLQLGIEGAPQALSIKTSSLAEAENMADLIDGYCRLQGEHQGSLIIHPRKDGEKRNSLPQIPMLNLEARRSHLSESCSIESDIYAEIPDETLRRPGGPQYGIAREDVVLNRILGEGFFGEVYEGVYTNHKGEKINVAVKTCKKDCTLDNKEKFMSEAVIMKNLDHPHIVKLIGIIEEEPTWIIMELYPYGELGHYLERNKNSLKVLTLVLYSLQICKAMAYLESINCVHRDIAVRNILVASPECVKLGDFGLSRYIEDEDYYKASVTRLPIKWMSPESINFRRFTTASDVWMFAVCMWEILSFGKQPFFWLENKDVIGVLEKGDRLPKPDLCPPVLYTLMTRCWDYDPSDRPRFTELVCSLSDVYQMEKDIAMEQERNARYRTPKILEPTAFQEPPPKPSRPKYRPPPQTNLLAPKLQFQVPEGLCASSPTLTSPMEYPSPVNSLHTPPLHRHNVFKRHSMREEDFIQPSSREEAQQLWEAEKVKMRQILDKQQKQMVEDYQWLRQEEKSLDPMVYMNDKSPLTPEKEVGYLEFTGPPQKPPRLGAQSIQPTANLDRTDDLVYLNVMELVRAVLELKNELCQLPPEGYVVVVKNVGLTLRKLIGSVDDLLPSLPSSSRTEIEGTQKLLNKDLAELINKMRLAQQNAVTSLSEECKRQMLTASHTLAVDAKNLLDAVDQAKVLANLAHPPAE
# Macrophage colony-stimulating factor 1 receptor (Homo sapiens), sequence (P07333 whole entry, the tested form may be a part): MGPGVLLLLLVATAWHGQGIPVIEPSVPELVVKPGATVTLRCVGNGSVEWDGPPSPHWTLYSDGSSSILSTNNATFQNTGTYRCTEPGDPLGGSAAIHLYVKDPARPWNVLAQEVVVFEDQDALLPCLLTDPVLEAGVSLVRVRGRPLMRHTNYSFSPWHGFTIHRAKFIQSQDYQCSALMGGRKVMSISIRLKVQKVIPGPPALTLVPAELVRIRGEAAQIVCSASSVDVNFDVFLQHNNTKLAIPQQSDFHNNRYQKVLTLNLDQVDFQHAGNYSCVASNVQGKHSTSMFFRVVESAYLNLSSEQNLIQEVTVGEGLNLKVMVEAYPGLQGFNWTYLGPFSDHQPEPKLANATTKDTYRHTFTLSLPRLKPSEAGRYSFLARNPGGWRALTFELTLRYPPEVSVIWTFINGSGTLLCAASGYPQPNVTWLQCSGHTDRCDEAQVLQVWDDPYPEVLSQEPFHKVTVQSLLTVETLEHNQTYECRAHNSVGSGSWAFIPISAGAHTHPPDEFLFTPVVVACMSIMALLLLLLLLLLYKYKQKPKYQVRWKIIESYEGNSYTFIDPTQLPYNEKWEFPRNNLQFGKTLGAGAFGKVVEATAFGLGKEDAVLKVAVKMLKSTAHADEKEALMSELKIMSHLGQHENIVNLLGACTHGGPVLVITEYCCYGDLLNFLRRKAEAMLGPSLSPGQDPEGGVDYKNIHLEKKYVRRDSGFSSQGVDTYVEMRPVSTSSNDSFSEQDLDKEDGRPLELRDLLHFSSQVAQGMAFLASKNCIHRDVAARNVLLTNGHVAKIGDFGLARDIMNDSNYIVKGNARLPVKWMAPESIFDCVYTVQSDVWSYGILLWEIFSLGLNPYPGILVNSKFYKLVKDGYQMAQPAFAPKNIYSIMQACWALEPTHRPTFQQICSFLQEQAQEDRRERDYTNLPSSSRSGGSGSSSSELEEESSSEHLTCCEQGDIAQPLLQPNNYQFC
# High affinity nerve growth factor receptor (Homo sapiens), sequence (P04629 33-796 limits assumed): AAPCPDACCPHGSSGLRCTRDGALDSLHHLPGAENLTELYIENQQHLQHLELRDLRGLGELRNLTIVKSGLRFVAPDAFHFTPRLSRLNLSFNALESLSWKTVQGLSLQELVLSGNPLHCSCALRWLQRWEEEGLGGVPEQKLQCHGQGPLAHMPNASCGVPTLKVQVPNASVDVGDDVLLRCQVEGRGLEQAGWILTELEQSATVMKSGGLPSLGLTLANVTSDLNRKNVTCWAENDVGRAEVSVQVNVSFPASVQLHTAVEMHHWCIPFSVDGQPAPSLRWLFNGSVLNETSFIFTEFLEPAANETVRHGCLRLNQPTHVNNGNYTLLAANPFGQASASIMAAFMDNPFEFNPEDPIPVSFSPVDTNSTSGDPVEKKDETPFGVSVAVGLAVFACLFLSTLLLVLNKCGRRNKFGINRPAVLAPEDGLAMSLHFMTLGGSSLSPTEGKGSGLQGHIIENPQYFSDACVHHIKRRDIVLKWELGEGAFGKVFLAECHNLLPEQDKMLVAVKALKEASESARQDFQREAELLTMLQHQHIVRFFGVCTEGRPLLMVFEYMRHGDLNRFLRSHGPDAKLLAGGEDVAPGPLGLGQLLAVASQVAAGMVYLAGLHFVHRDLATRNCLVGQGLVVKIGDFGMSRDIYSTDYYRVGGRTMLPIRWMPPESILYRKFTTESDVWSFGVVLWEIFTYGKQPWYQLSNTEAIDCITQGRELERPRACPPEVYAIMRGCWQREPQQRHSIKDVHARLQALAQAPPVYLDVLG
# Serine/threonine-protein kinase Chk2 (Homo sapiens), sequence (O96017 whole entry, the tested form may be a part): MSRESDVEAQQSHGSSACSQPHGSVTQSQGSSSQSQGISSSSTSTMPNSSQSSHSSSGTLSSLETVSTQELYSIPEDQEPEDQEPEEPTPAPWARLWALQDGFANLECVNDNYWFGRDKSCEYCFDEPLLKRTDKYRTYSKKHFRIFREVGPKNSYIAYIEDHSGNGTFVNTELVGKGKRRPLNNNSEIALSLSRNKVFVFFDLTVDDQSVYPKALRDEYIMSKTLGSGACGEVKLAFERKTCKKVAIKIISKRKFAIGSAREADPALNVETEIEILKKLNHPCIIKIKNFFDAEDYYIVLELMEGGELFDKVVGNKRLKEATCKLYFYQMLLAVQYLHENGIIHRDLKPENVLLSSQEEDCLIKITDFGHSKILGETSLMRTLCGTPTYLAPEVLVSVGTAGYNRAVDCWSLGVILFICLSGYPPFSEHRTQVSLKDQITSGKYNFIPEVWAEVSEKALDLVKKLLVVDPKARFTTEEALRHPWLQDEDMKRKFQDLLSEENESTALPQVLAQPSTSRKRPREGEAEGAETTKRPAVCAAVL
smiles,measurement,setting,value
Cc1cccc(Nc2nc(N[C@@H]3CCCC[C@@H]3N)c(C#N)c3cn[nH]c(=O)c23)c1,IC50,[1],0.49 nM
same,GI50 at 72 h,[2],220 nM
same,"remaining at 0.5 h, 1 µM",[3],96%
same,solubility,[4],0.9 µg/mL
same,"fraction unbound at 4 h, 10 ug/mL",[5],0.01
same,"Papp at 24 h, 5 µM",[6],> 50 ×10⁻⁶ cm/s
same,clearance,[7],12 mL/min/kg
same,AUC at 24 h,[8],4800 ng·h/mL
same,Cmax,[9],360 ng/mL
same,bioavailability,[10],34%
same,Activity,BaF3,Dose-dependent effect
same,Activity,[11],Non-Toxic
same,Cp(f),Mus musculus,3.1 nM
same,inhibition,[12],> 90%
same,inhibition,[13],> 90%
same,inhibition,[14],> 90%
same,inhibition,[15],> 90%
same,inhibition,[16],> 90%
same,inhibition,[17],> 90%
same,inhibition,[18],> 90%
same,inhibition,[19],> 90%
same,inhibition,[20],> 90%
same,inhibition,[21],> 90%
same,inhibition,[22],> 90%
same,inhibition,[23],> 90%
same,inhibition,[24],> 90%
same,inhibition,[25],> 90%
same,inhibition,[26],> 90%
same,solubility,[27],2.1 µg/mL
same,inhibition,[28],> 90%
same,GI50,[29],1.9 nM
Cc1cccc(Cc2nc(N[C@@H]3CCCC[C@@H]3N)c(C#N)cc2C(N)=O)c1,IC50,[1],> 4000 nM
Cc1cccc(Nc2ccc(C#N)c(N[C@@H]3CCCC[C@@H]3N)n2)c1,IC50,[1],> 4000 nM
Cc1cccc(Nc2nc(N[C@@H]3CCCC[C@@H]3N)c(C#N)cc2C(N)=O)c1,"remaining at 0.5 h, 1 µM",[3],100%
same,solubility,[4],35 µg/mL
same,"fraction unbound at 4 h, 10 ug/mL",[5],0.01
same,"Papp at 24 h, 5 µM",[6],16 ×10⁻⁶ cm/s
same,clearance,[7],12 mL/min/kg
same,AUC at 24 h,[8],2400 ng·h/mL
same,Cmax,[9],420 ng/mL
same,bioavailability,[10],17%
same,solubility,[27],49 µg/mL
Cc1cccc(Nc2nc(NC3CCCCC3N)cc3c2C(=O)NCC3)c1 (racemic),GI50 at 72 h,[2],4300 nM
Cc1cccc(Nc2nc(NC3CCCCC3N)cc3cn[nH]c(=O)c23)c1 (racemic),GI50 at 72 h,[2],1500 nM
N#Cc1cc(C(N)=O)c(N)nc1N[C@@H]1CCCC[C@@H]1N,IC50,[1],> 4000 nM
Cc1cccc(Nc2nc(NC3CCCCC3N)c(Cl)c3cn[nH]c(=O)c23)c1 (racemic),GI50 at 72 h,[2],1500 nM
Cc1cccc(Nc2nc(NC3CCCCC3N)cc3cc[nH]c(=O)c23)c1 (racemic),GI50 at 72 h,[2],1920 nM
Cc1cccc(-n2c(=O)[nH]c3cc(C#N)c(N[C@@H]4CCCC[C@@H]4N)nc32)c1,IC50,[1],> 1300 nM
N#Cc1cc2c(N)nn(Cc3ccccc3)c2nc1NC1CCCCC1N (racemic),IC50,[1],> 4000 nM
same,GI50 at 72 h,[2],> 5000 nM
same,GI50,[29],> 4000 nM
